Results as given in ChEMBL document CHEMBL3132834, “Synthesis and biological activity of NOSH-naproxen (AVT-219) and NOSH-sulindac (AVT-18A) as potent anti-inflammatory agents with chemotherapeutic potential” (Medchemcomm, 2013).

Legend:
[1] = tested on: HT-29; test: Cytotoxicity against human HT-29 cells assessed as growth inhibition after 24 hrs by MTT assay; type: functional, cell-based; details: for IC50: HT-29, 24 h
Method in brief: (§1)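 Cells grown in 10% FCS medium: HT-29 in McCoy 5A; MCF-7 and BxPC-3 in DMEM. 50,000 cells/well exposed to a range of concentrations for 24 h. MTT added for 2 h at 37°C, formazan dissolved in 10% SDS/0.01 M HCl, A570 read. IC₅₀ from cell numbers; mean ± S.E.M. of 5–7 experiments in triplicate. Ratios are parent IC₅₀ over hybrid IC₅₀.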

[2] = tested on: Serum; test: Prodrug conversion in carrageenan-induced Wistar rat model assessed as sulfide species in serum at 200 mg/kg through gavage administered 1 hr prior to carrageenan-challenge; type: ADME, organism-based; parameters: dose 200 mg/kg; details: in vivo, po
Method in brief: (§2)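 Blood taken at the end of the carrageenan edema study from gavage-dosed rats (3 per group). Sulfide measured by the methylene blue method: plasma mixed with zinc acetate, trichloroacetic acid, N,N-dimethyl-p-phenylenediamine and FeCl₃ in 7.2M HCl, A670 read after 15 min. Run in duplicate against a NaHS calibration curve (1-250 μM). The read-out is total H₂S + HS⁻ + S²⁻.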

[3] = tested on: Jurkat; test: Cytotoxicity against human Jurkat cells assessed as growth inhibition after 24 hrs by MTT assay; type: functional, cell-based
Method in brief: (§3)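 30,000 cells/well added to serially diluted compounds in V-bottom plates, 24 h at 37°C in 5% CO₂. MTT (1.1 mg/mL) added for 4 h more, formazan dissolved in DMSO, A570 read. IC₅₀ from 5–7 experiments in triplicate; ratio is parent IC₅₀ over hybrid IC₅₀.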

[4] = tested on: Rattus norvegicus; test: Antiinflammatory activity in Wistar rat assessed as inhibition of carrageenan-induced paw volume at 200 mg/kg through gavage administered 1 hr prior to carrageenan-challenge measured after 4 hrs (reference value: 1.1 +/- 0.1 mL); type: functional
[5] = tested on: Rattus norvegicus; test: Antiinflammatory activity in carrageenan-induced Wistar rat model assessed as inhibition of PGE2 level at 200 mg/kg through gavage administered 1 hr prior to carrageenan-challenge measured after 4 hrs (reference value: 95 +/- 7 pg/mL); type: functional
[6] = (§4) Cytotoxicity against human BxPC3 cells assessed as growth inhibition after 24 hrs by MTT assay; type: functional, cell-based; details: BXPC-3, 24 h; method in brief: as §1
[7] = tested on: MCF7; test: Cytotoxicity against human MCF7 cells assessed as growth inhibition after 24 hrs by MTT assay; type: functional, cell-based; details: for IC50: MCF7, 24 h; method in brief: as §1
[8] = Selectivity ratio of IC50 for human BxPC3 cells to IC50 for human ACBRI 515 cells; type: ADME, cell-based, BXPC-3; details: BxPC3 cells versus ACBRI 515 cells, read-out: Ratio IC50
[9] = tested on: Rattus norvegicus; test: Antiinflammatory activity in Wistar rat assessed as inhibition of carrageenan-induced paw volume at 188 mg/kg through gavage administered 1 hr prior to carrageenan-challenge measured after 4 hrs (reference value: 1.1 +/- 0.1 mL); type: functional
[10] = tested on: HT-29; test: Antiproliferative activity against human HT-29 cells assessed as reduction in PCNA expression at IC50 concentration; type: functional, cell-based; details: TDE = time-dependent effect
[11] = tested on: Serum; test: Prodrug conversion in carrageenan-induced Wistar rat model assessed as sulfide species in serum at 188 mg/kg through gavage administered 1 hr prior to carrageenan-challenge; type: ADME, organism-based; parameters: dose 188 mg/kg; details: in vivo, po; method in brief: as §2
[12] = tested on: HT-29; test: Antiproliferative activity against human HT-29 cells assessed as reduction in PCNA expression at IC50 concentration after 24 hrs; type: functional
[13] = tested on: HT-29; test: Cell cycle arrest in human HT-29 cells assessed as accumulation at G0/G1 phase at IC50 concentration after 24 hrs by propidium iodide staining-based flow cytometric analysis (reference value: 42.2 +/- 4%); type: functional
[14] = tested on: HT-29; test: Cell cycle arrest in human HT-29 cells assessed as accumulation at S phase at IC50 concentration after 24 hrs by propidium iodide staining-based flow cytometric analysis (reference value: 29.2 +/- 3.3%); type: functional
[15] = Selectivity ratio of IC50 for human HT-29 cells to IC50 for human IMR90 cells; type: ADME, cell-based; details: HT-29 cells versus IMR90 cells, read-out: Ratio IC50
[16] = Selectivity ratio of IC50 for human BxPC3 cells to IC50 for human IMR90 cells; type: ADME, cell-based, IMR-90; details: BxPC3 cells versus IMR90 cells, read-out: Ratio IC50
[17] = tested on: HT-29; test: Cell cycle arrest in human HT-29 cells assessed as accumulation at sub G2/M phase at IC50 concentration after 24 hrs by propidium iodide staining-based flow cytometric analysis (reference value: 28.7 +/- 2.1%); type: functional
[18] = Selectivity ratio of IC50 for human MCF7 cells to IC50 for human HMEpC cells; type: ADME, cell-based; details: MCF7 cells versus HMEpC cells, read-out: Ratio IC50
[19] = Selectivity ratio of IC50 for human Jurkat cells to IC50 for human IMR90 cells; type: ADME, cell-based; details: Jurkat cells versus IMR90 cells, read-out: Ratio IC50
[20] = tested on: HT-29; test: Induction of human HT-29 cells assessed as assessed as early apoptotic cells at IC50 concentration after 6 hrs by propidium iodide staining-based flow cytometric analysis; type: functional
[21] = tested on: BXPC-3; test: as §4; type: functional, cell-based; method in brief: as §1
[22] = Cytotoxicity against human IMR90 cells assessed as growth inhibition after 24 hrs by MTT assay; type: cell-based; details: IMR-90, 24 h
Method in brief: (§5)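 Normal human cells: IMR-90 lung fibroblasts in EMEM with 10% heat-inactivated FCS and 2 mmol/L L-glutamine; primary pancreatic epithelial ACBRI 515 in serum-free medium with attachment factor; HMEpC in mammary epithelial growth medium. Exposed to a range of concentrations for 24 h; IC₅₀ from cell numbers. Mean ± SEM of 3 experiments in duplicate.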

[23] = Cytotoxicity against human HMEpC cells assessed as growth inhibition after 24 hrs by MTT assay; type: cell-based; method in brief: as §5
[24] = tested on: Rattus norvegicus; test: Antiinflammatory activity in carrageenan-induced Wistar rat model assessed as inhibition of PGE2 level at 188 mg/kg through gavage administered 1 hr prior to carrageenan-challenge measured after 4 hrs (reference value: 95 +/- 7 pg/mL); type: functional
[25] = tested on: HT-29; test: Induction of human HT-29 cells assessed as assessed as early apoptotic cells at IC50 concentration after 12 hrs by propidium iodide staining-based flow cytometric analysis; type: functional
[26] = Selectivity ratio of IC50 for human MCF7 cells to IC50 for human IMR90 cells; type: ADME, cell-based, IMR-90; details: MCF7 cells versus IMR90 cells, read-out: Ratio IC50
[27] = Cytotoxicity against human ACBRI 515 cells assessed as growth inhibition after 24 hrs by MTT assay; type: cell-based; details: ACBRI-515, 24 h; method in brief: as §5
[28] = tested on: HT-29; test: Induction of human HT-29 cells assessed as assessed as early apoptotic cells at IC50 concentration after 24 hrs by propidium iodide staining-based flow cytometric analysis; type: functional
[29] = tested on: BXPC-3; test: Ratio of naproxen IC50 to compound IC50 for human BxPC3 cells after 24 hrs by MTT assay; type: functional
[30] = tested on: HT-29; test: Induction of human HT-29 cells assessed as assessed as early apoptotic cells at IC50 concentration after 3 hrs by propidium iodide staining-based flow cytometric analysis; type: functional
[31] = tested on: HT-29; test: Cell cycle arrest in human HT-29 cells assessed as accumulation at G0/G1 phase at IC50 concentration after 24 hrs by propidium iodide staining-based flow cytometric analysis (reference value: 40.9 +/- 3.1%); type: functional
[32] = tested on: HT-29; test: Cell cycle arrest in human HT-29 cells assessed as accumulation at sub G2/M phase at IC50 concentration after 24 hrs by propidium iodide staining-based flow cytometric analysis (reference value: 27.7 +/- 42%); type: functional
[33] = tested on: Jurkat; test: Ratio of sulindac IC50 to compound IC50 for human Jurkat cells after 24 hrs by MTT assay; type: functional
Method in brief: as §3, with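 “Jurkat T cells grown in suspension in RPMI 1640 with 10% FCS. 30,000” for “30,000”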

[34] = tested on: Serum; test: Prodrug conversion in carrageenan-induced Wistar rat model assessed as sulfide species in serum at 467 mg/kg through gavage administered 1 hr prior to carrageenan-challenge; type: ADME, organism-based; parameters: dose 467 mg/kg; details: in vivo, po; method in brief: as §2
[35] = tested on: Rattus norvegicus; test: Antiinflammatory activity in carrageenan-induced Wistar rat model assessed as inhibition of PGE2 level at 467 mg/kg through gavage administered 1 hr prior to carrageenan-challenge measured after 4 hrs (reference value: 95 +/- 7 pg/mL); type: functional
[36] = tested on: HT-29; test: Cell cycle arrest in human HT-29 cells assessed as accumulation at S phase at IC50 concentration after 24 hrs by propidium iodide staining-based flow cytometric analysis (reference value: 31.7 +/- 3.7%); type: functional
[37] = tested on: Rattus norvegicus; test: Antiinflammatory activity in Wistar rat assessed as inhibition of carrageenan-induced paw volume at 467 mg/kg through gavage administered 1 hr prior to carrageenan-challenge measured after 4 hrs (reference value: 1.1 +/- 0.1 mL; type: functional

## CC1=C(CC(=O)O)c2cc(F)ccc2/C1=C\c1ccc([S+](C)[O-])cc1 (configuration not stated)
[1]
  IC50: 800 µM
[2]
  Stability: Stable
[3]
  IC50: 699 µM
[4]
  Activity: 0.22 mL
[5]
  Activity: 12 pg/mg
[6]
  IC50: 980 µM
[7]
  IC50: 965 µM

## CC(=O)N[C@H](C(=O)O)C(C)(C)SN=O
[1]
  IC50: 508 µM

## C[C@H](C(=O)Oc1ccc(-c2cc(=S)ss2)cc1)c1ccc2cc(OC(=O)CCCO[N+](=O)[O-])ccc2c1
[8]
  selectivity ratio: 147
[1]
  growth inhibition (GI): Dose-dependent effect
  IC50: 0.08 µM
[3]
  IC50: 0.1 µM
  growth inhibition (GI): Dose-dependent effect
[9]
  Activity: 0.15 mL
[10]
  inhibition: tde
[11]
  Stability: Stable
[12]
  inhibition (INH): 50%
[13]
  Activity: 58.2%
[14]
  Activity: 22.3%
[15]
  selectivity ratio: 70
[16]
  selectivity ratio: 70
[17]
  Activity: 19.5%
[18]
  selectivity ratio: 115
[19]
  selectivity ratio: 70
[20]
  Activity: 25.3%
[6]
  IC50: 0.15 µM
[21]
  growth inhibition (GI): Dose-dependent effect
[7]
  growth inhibition (GI): Dose-dependent effect
  IC50: 0.12 µM
[22]
  IC50: 20 µM
[23]
  IC50: 13.8 µM
[24]
  Activity: 35 pg/mg
[25]
  Activity: 31.9%
[26]
  selectivity ratio: 70
[27]
  IC50: 22 µM
[28]
  Activity: 59.2%
[29]
  Ratio IC50: 16000
[30]
  Activity: 9.2%

## Oc1ccc(-c2cc(=S)ss2)cc1
[1]
  IC50: 35 µM

## COc1ccc2cc([C@H](C)C(=O)O)ccc2c1 [NAPROXEN]
[1]
  IC50: 2600 µM
[6]
  IC50: 2450 µM
[7]
  IC50: 2380 µM

## CC1=C(CC(=O)Oc2ccc(OC(=O)CCCO[N+](=O)[O-])c(C(=O)Oc3ccc(-c4cc(=S)ss4)cc3)c2)c2cc(F)ccc2/C1=C\c1ccc([S+](C)[O-])cc1 (configuration not stated)
[8]
  selectivity ratio: > 200
[1]
  growth inhibition (GI): Dose-dependent effect
  IC50: 0.089 µM
[31]
  Activity: 29.6%
[3]
  IC50: 0.27 µM
  growth inhibition (GI): Dose-dependent effect
[10]
  inhibition: tde
[32]
  Activity: 59.8%
[12]
  inhibition (INH): 50%
[33]
  Ratio IC50: 2500
[15]
  selectivity ratio: 70
[16]
  selectivity ratio: 70
[34]
  Stability: Stable
[18]
  selectivity ratio: 150
[19]
  selectivity ratio: 70
[20]
  Activity: 10.1%
[6]
  IC50: 0.12 µM
[21]
  growth inhibition (GI): Dose-dependent effect
[7]
  growth inhibition (GI): Dose-dependent effect
  IC50: 0.1 µM
[22]
  IC50: 21.7 µM
[23]
  IC50: 15.2 µM
[25]
  Activity: 23.2%
[35]
  Activity: 29 pg/mg
[26]
  selectivity ratio: 70
[27]
  IC50: > 25 µM
[28]
  Activity: 39.4%
[30]
  Activity: 2.8%
[36]
  Activity: 10.6%
[37]
  Activity: 0.21 mL
